Reference: the array DNA melting data of Ke et al. (doi:10.1101/2024.01.08.574731)

Assays:
[1] = folding enthalpy; higher = less favourable; fluorescence melt of hairpins on a sequencing array, two-state fit; conditions: sodium 0.088 M
How it was run: (§1)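 On a sequenced MiSeq flow cell, library hairpins with annealed Cy3 and quencher oligos were imaged for Cy3 fluorescence in 2.5 °C steps up to 60 °C, in 50 mM Na-HEPES pH 8.0, 25 mM NaCl. Normalisation used pre-quench Cy3 and control constructs. Bootstrapped two-state fits gave melting temperature and folding enthalpy, combined by inverse variance across four replicates and with fitted temperatures raised by 9.35 °C to match UV melts.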

[2] = melting temperature; fluorescence melt of hairpins on a sequencing array, two-state fit, raised by 9.35 °C to match UV melts; conditions: sodium 0.088 M
How it was run: as §1

| Sequence | folding enthalpy [1] | Tm [2] |
| --- | --- | --- |
| AAAACGAAAGTTTT (((((....))))) | -14.8 kcal/mol | 47.3 °C |
| AAACAGAAATGTTT (((((....))))) | -11.4 kcal/mol | 25.3 °C |
| AAACGGAAACGTTT (((((....))))) | -21.3 kcal/mol | 45.1 °C |
| AAACTGAAAAGTTT (((((....))))) | -13.4 kcal/mol | 33.6 °C |
| AACATGAAAATGTT (((((....))))) | -14.7 kcal/mol | 33.6 °C |
| AACCGGAAACGGTT (((((....))))) | -19.8 kcal/mol | 50 °C |
| AAGCAGAAATGCTT (((((....))))) | -16.8 kcal/mol | 42.1 °C |
| AAGTGGAAACACTT (((((....))))) | -19.6 kcal/mol | 42 °C |
| AATCGGAAACGATT (((((....))))) | -22.9 kcal/mol | 44.5 °C |
| AATGCGAAAGCATT (((((....))))) | -15.3 kcal/mol | 64.9 °C |
| AATTCGAAAGAATT (((((....))))) | -14.3 kcal/mol | 43.3 °C |
| ACACTGAAAAGTGT (((((....))))) | -23.4 kcal/mol | 47.4 °C |
| ACCGAGAAATCGGT (((((....))))) | -18.3 kcal/mol | 49.5 °C |
| ACCTAGAAATAGGT (((((....))))) | -11.8 kcal/mol | 36.8 °C |
| ACCTCGAAAGAGGT (((((....))))) | -19.9 kcal/mol | 59.5 °C |
| ACGTAGAAATACGT (((((....))))) | -19.9 kcal/mol | 37.9 °C |
| ACGTTGAAAAACGT (((((....))))) | -20.2 kcal/mol | 47.1 °C |
| AGAACCAGAAATGGTTCT (((((((....))))))) | -31.4 kcal/mol | 55.2 °C |
| AGAACGAAAGTTCT (((((....))))) | -19.9 kcal/mol | 53.1 °C |
| AGAATGAAAATTCT (((((....))))) | -10.8 kcal/mol | 25.9 °C |
| AGAGGGAAACCTCT (((((....))))) | -16.6 kcal/mol | 43.4 °C |
| AGCTAGAAATAGCT (((((....))))) | -14.9 kcal/mol | 41.3 °C |
| AGGGAGAAATCCCT (((((....))))) | -18.6 kcal/mol | 42 °C |
| AGGTCGAAAGACCT (((((....))))) | -22.1 kcal/mol | 67.4 °C |
| AGTAGGAAACTACT (((((....))))) | -16.9 kcal/mol | 33.2 °C |

| Sequence | folding enthalpy [1] | Tm [2] |
| --- | --- | --- |
| AGTGAGAAATCACT (((((....))))) | -15.7 kcal/mol | 38.5 °C |
| AGTTGGAAACAACT (((((....))))) | -19.9 kcal/mol | 43.2 °C |
| AGTTTGAAAAAACT (((((....))))) | -12.1 kcal/mol | 33 °C |
| ATAGCGAAAGCTAT (((((....))))) | -15.9 kcal/mol | 54 °C |
| ATCACGAAAGTGAT (((((....))))) | -25.6 kcal/mol | 54.8 °C |
| ATCAGGAAACTGAT (((((....))))) | -16.5 kcal/mol | 40.6 °C |
| ATCTCGAAAGAGAT (((((....))))) | -20.9 kcal/mol | 51.1 °C |
| ATGCAGAAATGCAT (((((....))))) | -24.1 kcal/mol | 46.2 °C |
| ATGGAGAAATCCAT (((((....))))) | -14.6 kcal/mol | 36 °C |
| ATTACGAAAGTAAT (((((....))))) | -17.5 kcal/mol | 44.4 °C |
| ATTCAGAAATGAAT (((((....))))) | -11.5 kcal/mol | 29.3 °C |
| CAAATGAAAATTTG (((((....))))) | -12.8 kcal/mol | 32.8 °C |
| CAACCCGAAAGGCTTG (((.((....)).))) | -16 kcal/mol | 30.2 °C |
| CAAGTGAAAACTTG (((((....))))) | -23.7 kcal/mol | 42.9 °C |
| CACCGGAAACGGTG (((((....))))) | -30 kcal/mol | 60.5 °C |
| CACTGGAAACAGTG (((((....))))) | -26.7 kcal/mol | 50.7 °C |
| CAGAAGAAATTCTG (((((....))))) | -12.7 kcal/mol | 33.8 °C |
| CAGAGGAAACTCTG (((((....))))) | -21.1 kcal/mol | 45 °C |
| CAGATGAAAATCTG (((((....))))) | -22.9 kcal/mol | 44.4 °C |
| CAGCGGAAACGCTG (((((....))))) | -20.8 kcal/mol | 69.3 °C |
| CATCGGAAACGATG (((((....))))) | -25.8 kcal/mol | 53.5 °C |
| CATTCGAAAGAATG (((((....))))) | -23.2 kcal/mol | 49.7 °C |
| CCACAGAAATGTGG (((((....))))) | -18.5 kcal/mol | 50.5 °C |
| CCAGAGAAATCTGG (((((....))))) | -19.2 kcal/mol | 44.4 °C |
| CCATCGAAAGATGG (((((....))))) | -23.3 kcal/mol | 60.5 °C |

| Sequence | folding enthalpy [1] | Tm [2] |
| --- | --- | --- |
| CCCTTGAAAAAGGG (((((....))))) | -16.9 kcal/mol | 47.2 °C |
| CCTATGAAAATAGG (((((....))))) | -14.2 kcal/mol | 41.2 °C |
| CCTGAGAAATCAGG (((((....))))) | -19.4 kcal/mol | 44.8 °C |
| CCTGGGAAACCAGG (((((....))))) | -19.5 kcal/mol | 55 °C |
| CCTGTGAAAACAGG (((((....))))) | -17 kcal/mol | 51.6 °C |
| CGAAACGGAAACGTTCG (((.(((....)))))) | -25.9 kcal/mol | 45 °C |
| CGAACCGGAAACGGTCG (((.(((....)))))) | -23 kcal/mol | 51.4 °C |
| CGAACGGAAACGTACTCG ((((((....)))..))) | -5.58 kcal/mol | 15 °C |
| CGAACGGAAACGTGTTCG ((((((....)))..))) | -26.7 kcal/mol | 42.6 °C |
| CGAACTCGGAAACGATCG (((..(((....)))))) | -16.3 kcal/mol | 22.9 °C |
| CGAATCGGAAACGACTCG (((.(((....))).))) | -36.2 kcal/mol | 42.1 °C |
| CGAATGCGGAAACGCTCG (((..(((....)))))) | -15.3 kcal/mol | 37.2 °C |
| CGACACGGAAACGTTCG (((.(((....)))))) | -35 kcal/mol | 42 °C |
| CGACCGGAAACGGCATCG ((((((....)))..))) | -14.8 kcal/mol | 30 °C |
| CGACCGGAAACGGGGTCG ((((((....)))..))) | -28.8 kcal/mol | 48.6 °C |
| CGACCGGAAACGGTTCG ((((((....))).))) | -20.1 kcal/mol | 49.2 °C |
| CGAGACGGAAACGTATCG (((.(((....))).))) | -34.6 kcal/mol | 52.1 °C |
| CGAGACGGAAACGTGTCG (((.(((....))).))) | -37.6 kcal/mol | 52.1 °C |
| CGAGAGCGGAAACGCTCG (((..(((....)))))) | -18.5 kcal/mol | 58.4 °C |
| CGAGATCGGAAACGATCG (((..(((....)))))) | -20 kcal/mol | 51.6 °C |
| CGAGCCGGAAACGGTCG (((.(((....)))))) | -27.3 kcal/mol | 48.6 °C |
| CGAGCGGAAACGCATCG ((((((....))).))) | -20.9 kcal/mol | 48.5 °C |
| CGAGCGGAAACGCATTCG ((((((....)))..))) | -14.8 kcal/mol | 33.1 °C |
| CGAGCGGAAACGCCGTCG ((((((....)))..))) | -15.5 kcal/mol | 55 °C |
